According to ChEMBL document CHEMBL5058577, “EUbOPEN Chemogenomics Library 2 (Multiplex)” (2022):

Tested on: Fibroblast
Assay: Multiplex assay against human fibroblast
Assay type: toxicity, cell-based
Summary of the method: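 Values for tubulin, mitochondrial-mass and membrane-permeability phenotypes are per cents of cells with healthy nuclei. These cells were identified by CellPathfinder machine-learning gating of live cells that had been stained at seeding with Hoechst33342, BioTracker Green Microtubule Cytoskeleton Dye, MitoTracker Red and Annexin V Alexa Fluor 680 and imaged on a CQ1 microscope at 37°C and 5% CO2 after compound addition. The gating first set Hoechst high-intensity objects apart from normal cells, then split normal cells into healthy, pyknosed or fragmented nuclei, and pyknosed cells into mitotic or apoptotic.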

[1] = 12 h, 1 µM, compound concentration 1 uM, replicate 1
[2] = 12 h, 1 µM, compound concentration 1 uM, replicate 2
[3] = 12 h, 10 µM, compound concentration 10 uM, replicate 1
[4] = 12 h, 10 µM, compound concentration 10 uM, replicate 2
[5] = 24 h, 1 µM, compound concentration 1 uM, replicate 1
[6] = 24 h, 1 µM, compound concentration 1 uM, replicate 2
[7] = 24 h, 10 µM, compound concentration 10 uM, replicate 1
[8] = 24 h, 10 µM, compound concentration 10 uM, replicate 2
[9] = 48 h, 1 µM, compound concentration 1 uM, replicate 1
[10] = 48 h, 1 µM, compound concentration 1 uM, replicate 2
[11] = 48 h, 10 µM, compound concentration 10 uM, replicate 1
[12] = 48 h, 10 µM, compound concentration 10 uM, replicate 2

## CCCN1CCC[C@@H]2Cc3n[nH]cc3C[C@H]21.Cl [QUINPIROLE HYDROCHLORIDE]
[1]
  Population Apoptotic (%): 45%
  Population Fragmented Nuclei (%): 14%
  Population Healthy Nuclei (%): 65%
  Population Hoechst High Intensity Objects (%): 2%
  Population Membrane Permeable-Phenotype (%): 0%
  Population Mitochondria Different-Phenotype (%): 3%
  Population Mitotic Cells (%): 54%
  Population Normal (%): 97%
  Population Pyknosed Nuclei (%): 20%
  Population Tubulin-Different-Phenotype (%): 17%
  Total Cell Count: 156
[2]
  Population Apoptotic (%): 52%
  Population Fragmented Nuclei (%): 22%
  Population Healthy Nuclei (%): 60%
  Population Hoechst High Intensity Objects (%): 6%
  Population Membrane Permeable-Phenotype (%): 7%
  Population Mitochondria Different-Phenotype (%): 6%
  Population Mitotic Cells (%): 47%
  Population Normal (%): 93%
  Population Pyknosed Nuclei (%): 17%
  Population Tubulin-Different-Phenotype (%): 50%
  Total Cell Count: 139
[3]
  Population Apoptotic (%): 58%
  Population Fragmented Nuclei (%): 16%
  Population Healthy Nuclei (%): 68%
  Population Hoechst High Intensity Objects (%): 4%
  Population Membrane Permeable-Phenotype (%): 1%
  Population Mitochondria Different-Phenotype (%): 6%
  Population Mitotic Cells (%): 41%
  Population Normal (%): 95%
  Population Pyknosed Nuclei (%): 15%
  Population Tubulin-Different-Phenotype (%): 33%
  Total Cell Count: 115
[4]
  Population Apoptotic (%): 45%
  Population Fragmented Nuclei (%): 23%
  Population Healthy Nuclei (%): 59%
  Population Hoechst High Intensity Objects (%): 2%
  Population Membrane Permeable-Phenotype (%): 10%
  Population Mitotic Cells (%): 54%
  Population Normal (%): 97%
  Population Pyknosed Nuclei (%): 17%
  Population Tubulin-Different-Phenotype (%): 55%
  Total Cell Count: 184
[5]
  Population Apoptotic (%): 52%
  Population Fragmented Nuclei (%): 21%
  Population Healthy Nuclei (%): 64%
  Population Hoechst High Intensity Objects (%): 1%
  Population Membrane Permeable-Phenotype (%): 0%
  Population Mitochondria Different-Phenotype (%): 2%
  Population Mitotic Cells (%): 47%
  Population Normal (%): 98%
  Population Pyknosed Nuclei (%): 13%
  Population Tubulin-Different-Phenotype (%): 13%
  Total Cell Count: 172
[6]
  Population Apoptotic (%): 34%
  Population Fragmented Nuclei (%): 28%
  Population Healthy Nuclei (%): 53%
  Population Hoechst High Intensity Objects (%): 2%
  Population Membrane Permeable-Phenotype (%): 1%
  Population Mitochondria Different-Phenotype (%): 7%
  Population Mitotic Cells (%): 65%
  Population Pyknosed Nuclei (%): 17%
  Population Tubulin-Different-Phenotype (%): 41%
  Total Cell Count: 150
[7]
  Population Apoptotic (%): 75%
  Population Fragmented Nuclei (%): 22%
  Population Healthy Nuclei (%): 67%
  Population Hoechst High Intensity Objects (%): 2%
  Population Membrane Permeable-Phenotype (%): 0%
  Population Mitochondria Different-Phenotype (%): 7%
  Population Mitotic Cells (%): 25%
  Population Normal (%): 97%
  Population Pyknosed Nuclei (%): 10%
  Population Tubulin-Different-Phenotype (%): 32%
  Total Cell Count: 119
[8]
  Population Apoptotic (%): 55%
  Population Fragmented Nuclei (%): 38%
  Population Healthy Nuclei (%): 51%
  Population Hoechst High Intensity Objects (%): 1%
  Population Membrane Permeable-Phenotype (%): 7%
  Population Mitochondria Different-Phenotype (%): 3%
  Population Mitotic Cells (%): 45%
  Population Normal (%): 98%
  Population Pyknosed Nuclei (%): 9%
  Population Tubulin-Different-Phenotype (%): 39%
  Total Cell Count: 209
[9]
  Population Apoptotic (%): 68%
  Population Fragmented Nuclei (%): 23%
  Population Healthy Nuclei (%): 62%
  Population Hoechst High Intensity Objects (%): 3%
  Population Membrane Permeable-Phenotype (%): 0%
  Population Mitochondria Different-Phenotype (%): 3%
  Population Mitotic Cells (%): 32%
  Population Normal (%): 96%
  Population Pyknosed Nuclei (%): 14%
  Population Tubulin-Different-Phenotype (%): 21%
  Total Cell Count: 175
[10]
  Population Apoptotic (%): 38%
  Population Fragmented Nuclei (%): 37%
  Population Healthy Nuclei (%): 53%
  Population Hoechst High Intensity Objects (%): 1%
  Population Membrane Permeable-Phenotype (%): 8%
  Population Mitochondria Different-Phenotype (%): 4%
  Population Mitotic Cells (%): 61%
  Population Normal (%): 98%
  Population Pyknosed Nuclei (%): 8%
  Population Tubulin-Different-Phenotype (%): 42%
  Total Cell Count: 157
[11]
  Population Apoptotic (%): 53%
  Population Fragmented Nuclei (%): 23%
  Population Healthy Nuclei (%): 65%
  Population Hoechst High Intensity Objects (%): 1%
  Population Membrane Permeable-Phenotype (%): 2%
  Population Mitochondria Different-Phenotype (%): 6%
  Population Mitotic Cells (%): 46%
  Population Normal (%): 98%
  Population Pyknosed Nuclei (%): 11%
  Population Tubulin-Different-Phenotype (%): 31%
  Total Cell Count: 119
[12]
  Population Apoptotic (%): 46%
  Population Fragmented Nuclei (%): 43%
  Population Healthy Nuclei (%): 48%
  Population Hoechst High Intensity Objects (%): 3%
  Population Mitochondria Different-Phenotype (%): 4%
  Population Mitotic Cells (%): 53%
  Population Normal (%): 96%
  Population Pyknosed Nuclei (%): 8%
  Population Tubulin-Different-Phenotype (%): 48%
  Total Cell Count: 192

## Cl.Clc1ccc2nsnc2c1NC1=NCCN1 [TIZANIDINE HYDROCHLORIDE]
[1]
  Population Apoptotic (%): 38%
  Population Fragmented Nuclei (%): 10%
  Population Healthy Nuclei (%): 72%
  Population Hoechst High Intensity Objects (%): 3%
  Population Membrane Permeable-Phenotype (%): 0%
  Population Mitochondria Different-Phenotype (%): 4%
  Population Mitotic Cells (%): 61%
  Population Normal (%): 96%
  Population Pyknosed Nuclei (%): 17%
  Population Tubulin-Different-Phenotype (%): 21%
  Total Cell Count: 155
[2]
  Population Apoptotic (%): 33%
  Population Fragmented Nuclei (%): 24%
  Population Healthy Nuclei (%): 49%
  Population Hoechst High Intensity Objects (%): 4%
  Population Membrane Permeable-Phenotype (%): 5%
  Population Mitochondria Different-Phenotype (%): 5%
  Population Mitotic Cells (%): 66%
  Population Normal (%): 95%
  Population Pyknosed Nuclei (%): 25%
  Population Tubulin-Different-Phenotype (%): 50%
  Total Cell Count: 182
[3]
  Population Apoptotic (%): 36%
  Population Fragmented Nuclei (%): 18%
  Population Healthy Nuclei (%): 60%
  Population Hoechst High Intensity Objects (%): 4%
  Population Membrane Permeable-Phenotype (%): 0%
  Population Mitochondria Different-Phenotype (%): 8%
  Population Mitotic Cells (%): 64%
  Population Normal (%): 95%
  Population Pyknosed Nuclei (%): 20%
  Population Tubulin-Different-Phenotype (%): 29%
  Total Cell Count: 129
[4]
  Population Apoptotic (%): 21%
  Population Fragmented Nuclei (%): 24%
  Population Healthy Nuclei (%): 45%
  Population Membrane Permeable-Phenotype (%): 7%
  Population Mitochondria Different-Phenotype (%): 7%
  Population Mitotic Cells (%): 78%
  Population Pyknosed Nuclei (%): 29%
  Population Tubulin-Different-Phenotype (%): 33%
  Total Cell Count: 143
[5]
  Population Apoptotic (%): 52%
  Population Fragmented Nuclei (%): 6%
  Population Healthy Nuclei (%): 76%
  Population Hoechst High Intensity Objects (%): 2%
  Population Membrane Permeable-Phenotype (%): 0%
  Population Mitochondria Different-Phenotype (%): 0%
  Population Mitotic Cells (%): 47%
  Population Normal (%): 97%
  Population Pyknosed Nuclei (%): 16%
  Population Tubulin-Different-Phenotype (%): 16%
  Total Cell Count: 146
[6]
  Population Apoptotic (%): 42%
  Population Fragmented Nuclei (%): 26%
  Population Healthy Nuclei (%): 49%
  Population Hoechst High Intensity Objects (%): 4%
  Population Membrane Permeable-Phenotype (%): 9%
  Population Mitochondria Different-Phenotype (%): 4%
  Population Mitotic Cells (%): 57%
  Population Normal (%): 95%
  Population Pyknosed Nuclei (%): 24%
  Population Tubulin-Different-Phenotype (%): 50%
  Total Cell Count: 182
[7]
  Population Apoptotic (%): 45%
  Population Fragmented Nuclei (%): 19%
  Population Healthy Nuclei (%): 60%
  Population Hoechst High Intensity Objects (%): 1%
  Population Membrane Permeable-Phenotype (%): 0%
  Population Mitochondria Different-Phenotype (%): 5%
  Population Mitotic Cells (%): 54%
  Population Normal (%): 98%
  Population Pyknosed Nuclei (%): 20%
  Population Tubulin-Different-Phenotype (%): 20%
  Total Cell Count: 122
[8]
  Population Apoptotic (%): 47%
  Population Healthy Nuclei (%): 48%
  Population Hoechst High Intensity Objects (%): 2%
  Population Membrane Permeable-Phenotype (%): 9%
  Population Mitochondria Different-Phenotype (%): 6%
  Population Mitotic Cells (%): 52%
  Population Normal (%): 97%
  Population Pyknosed Nuclei (%): 32%
  Population Tubulin-Different-Phenotype (%): 34%
  Total Cell Count: 135
[9]
  Population Apoptotic (%): 47%
  Population Fragmented Nuclei (%): 17%
  Population Healthy Nuclei (%): 71%
  Population Hoechst High Intensity Objects (%): 2%
  Population Membrane Permeable-Phenotype (%): 2%
  Population Mitochondria Different-Phenotype (%): 1%
  Population Mitotic Cells (%): 52%
  Population Normal (%): 97%
  Population Pyknosed Nuclei (%): 10%
  Population Tubulin-Different-Phenotype (%): 19%
  Total Cell Count: 167
[10]
  Population Apoptotic (%): 55%
  Population Fragmented Nuclei (%): 29%
  Population Healthy Nuclei (%): 47%
  Population Hoechst High Intensity Objects (%): 6%
  Population Membrane Permeable-Phenotype (%): 6%
  Population Mitochondria Different-Phenotype (%): 8%
  Population Mitotic Cells (%): 44%
  Population Normal (%): 93%
  Population Pyknosed Nuclei (%): 23%
  Population Tubulin-Different-Phenotype (%): 56%
  Total Cell Count: 166
[11]
  Population Apoptotic (%): 69%
  Population Fragmented Nuclei (%): 26%
  Population Healthy Nuclei (%): 56%
  Population Hoechst High Intensity Objects (%): 2%
  Population Membrane Permeable-Phenotype (%): 0%
  Population Mitochondria Different-Phenotype (%): 5%
  Population Mitotic Cells (%): 30%
  Population Normal (%): 97%
  Population Pyknosed Nuclei (%): 17%
  Population Tubulin-Different-Phenotype (%): 26%
  Total Cell Count: 133
[12]
  Population Apoptotic (%): 63%
  Population Fragmented Nuclei (%): 35%
  Population Healthy Nuclei (%): 42%
  Population Membrane Permeable-Phenotype (%): 6%
  Population Mitochondria Different-Phenotype (%): 11%
  Population Mitotic Cells (%): 36%
  Population Pyknosed Nuclei (%): 21%
  Population Tubulin-Different-Phenotype (%): 44%
  Total Cell Count: 141
